Reference: ChEMBL document CHEMBL4334423, “Synthesis, molecular docking, and biological evaluation of novel 2-pyrazoline derivatives as multifunctional agents for the treatment of Alzheimer's disease” (Medchemcomm, 2019)
Activity calls are given as the source filed them. The calls are words filed in the database; no cut-off is given here.

Columns and labels:
[1] = Selectivity index, ratio of IC50 for human recombinant AChE expressed in HEK293 cells to IC50 for equine serum BChE; type: cell-based
Outline: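 Both enzymes were run by the same Ellman method: substrate 0.2–0.5 mM, DTNB 0.125 mM, 100 mM MOPS pH 8.0, 25 °C, read at 412 nm. IC50 came from dose–response curves, and selectivity = IC50(AChE)/IC50(BChE).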

[2] = biological target: T1, Acetylcholinesterase (Homo sapiens, UniProt P22303); experiment: Inhibition of human recombinant AChE expressed in HEK293 cells using acetylthiocholine iodide as substrate by Ellman's method
[3] = biological target: T2, Cholinesterase (Equus caballus, UniProt P81908); experiment: Inhibition of equine serum BChE using butyrylthiocholine iodide as substrate by Ellman's method
[4] = system: SH-SY5Y; experiment: cells; type: functional; settings: Homo sapiens
[5] = system: SH-SY5Y; experiment: cells; type: functional; settings: Homo sapiens; remark: listed apart in the source
[6] = biological target: Amyloid-beta precursor protein (Homo sapiens) (UniProt P05067); experiment: Inhibition of human amyloid beta (1 to 42) self-induced aggregation assessed as Amyloid beta (1 to 42) aggregation at 100 uM incubated for 48 hrs by thioflavin T-based fluorescence assay (reference value: 100%); design: scale not given: the % may be the effect or the level left
[7] = biological target: T1, Acetylcholinesterase; experiment: Competitive inhibition of human recombinant AChE expressed in HEK293 cells using acetylthiocholine iodide as substrate by Dixon and slope replot analysis
Outline: (§1)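 Ellman assay. Enzyme added last to a mix of thiocholine substrate (0.2–0.5 mM) and 0.125 mM DTNB in 100 mM MOPS pH 8.0 at 25 °C. Absorbance was followed at 412 nm. For kinetics, Dixon plots (1/v versus I) were built at inhibitor 0.5, 1, 10 and 100 μM and fitted with slope replots to get Ki. IC50 came from dose–response curves.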

[8] = Cytotoxicity against mouse L929 cells assessed as cell viability at 10 uM incubated for 24 hrs by MTT assay (reference value: 100%); type: cell-based; settings: read-out: Activity
Outline: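 L929 cells (ATCC CCL-1) seeded at 5000 per well, exposed to 10 μM compound for 24 h. MTT reagent was added, formazan dissolved in DMSO, and absorbance read at 570 and 690 nm. Viability is expressed relative to a non-treated control taken as 100%.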

[9] = biological target: Amyloid-beta precursor protein (Homo sapiens) (UniProt P05067); experiment: Inhibition of human amyloid beta (1 to 42) self-induced aggregation assessed as Amyloid beta (1 to 42) aggregation at 10 uM incubated for 48 hrs by thioflavin T-based fluorescence assay (reference value: 100%); design: scale not given: the % may be the effect or the level left
[10] = biological target: T2, Cholinesterase; experiment: Partial non-competitive inhibition of equine serum BChE using butyrylthiocholine iodide as substrate by Dixon and slope replot analysis; outline: as §1
[11] = biological target: Cholinesterase (Equus caballus) (UniProt P81908); experiment: Partial non-competitive inhibition of equine serum BChE assessed as decrease in Vmax with unchanged Km using butyrylthiocholine iodide as substrate by Dixon and slope replot analysis; outline: as §1
Chain of Cholinesterase (Equus caballus) (P81908 whole entry): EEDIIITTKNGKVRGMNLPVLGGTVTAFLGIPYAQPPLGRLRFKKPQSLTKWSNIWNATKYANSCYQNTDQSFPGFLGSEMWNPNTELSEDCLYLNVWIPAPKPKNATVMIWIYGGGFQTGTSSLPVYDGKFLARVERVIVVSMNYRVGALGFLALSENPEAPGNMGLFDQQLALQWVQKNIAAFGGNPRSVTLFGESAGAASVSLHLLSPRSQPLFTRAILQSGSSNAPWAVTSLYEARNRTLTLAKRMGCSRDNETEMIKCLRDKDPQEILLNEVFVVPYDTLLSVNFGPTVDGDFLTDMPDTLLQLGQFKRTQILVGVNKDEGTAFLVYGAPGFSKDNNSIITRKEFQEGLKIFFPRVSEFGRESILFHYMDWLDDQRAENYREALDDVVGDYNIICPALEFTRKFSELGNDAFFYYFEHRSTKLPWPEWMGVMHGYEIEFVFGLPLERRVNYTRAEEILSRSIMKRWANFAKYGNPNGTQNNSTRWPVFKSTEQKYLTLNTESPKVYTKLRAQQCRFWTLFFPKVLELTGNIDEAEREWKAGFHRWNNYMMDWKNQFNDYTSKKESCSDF

Chain of Amyloid-beta precursor protein (Homo sapiens) (P05067 whole entry): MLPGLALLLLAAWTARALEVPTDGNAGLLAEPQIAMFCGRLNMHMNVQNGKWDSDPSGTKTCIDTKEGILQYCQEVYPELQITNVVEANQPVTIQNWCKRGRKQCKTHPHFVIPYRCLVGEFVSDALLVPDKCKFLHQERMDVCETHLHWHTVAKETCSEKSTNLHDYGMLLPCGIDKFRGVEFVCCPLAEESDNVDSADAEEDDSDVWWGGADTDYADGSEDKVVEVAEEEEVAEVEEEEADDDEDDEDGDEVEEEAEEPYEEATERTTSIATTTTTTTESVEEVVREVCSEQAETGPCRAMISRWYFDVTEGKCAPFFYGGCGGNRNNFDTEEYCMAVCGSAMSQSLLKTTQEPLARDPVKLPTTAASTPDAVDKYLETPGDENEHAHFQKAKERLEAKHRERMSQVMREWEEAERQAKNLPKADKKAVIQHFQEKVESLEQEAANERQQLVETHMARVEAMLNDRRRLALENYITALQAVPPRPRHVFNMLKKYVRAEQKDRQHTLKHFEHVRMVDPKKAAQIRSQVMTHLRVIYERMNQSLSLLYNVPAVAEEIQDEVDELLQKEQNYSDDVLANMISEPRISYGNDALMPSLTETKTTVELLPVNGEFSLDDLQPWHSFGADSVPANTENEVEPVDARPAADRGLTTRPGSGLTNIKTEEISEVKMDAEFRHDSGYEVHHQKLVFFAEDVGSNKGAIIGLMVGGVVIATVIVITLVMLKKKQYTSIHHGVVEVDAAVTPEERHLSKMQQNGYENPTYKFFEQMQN
T1 sequence (P22303 whole entry): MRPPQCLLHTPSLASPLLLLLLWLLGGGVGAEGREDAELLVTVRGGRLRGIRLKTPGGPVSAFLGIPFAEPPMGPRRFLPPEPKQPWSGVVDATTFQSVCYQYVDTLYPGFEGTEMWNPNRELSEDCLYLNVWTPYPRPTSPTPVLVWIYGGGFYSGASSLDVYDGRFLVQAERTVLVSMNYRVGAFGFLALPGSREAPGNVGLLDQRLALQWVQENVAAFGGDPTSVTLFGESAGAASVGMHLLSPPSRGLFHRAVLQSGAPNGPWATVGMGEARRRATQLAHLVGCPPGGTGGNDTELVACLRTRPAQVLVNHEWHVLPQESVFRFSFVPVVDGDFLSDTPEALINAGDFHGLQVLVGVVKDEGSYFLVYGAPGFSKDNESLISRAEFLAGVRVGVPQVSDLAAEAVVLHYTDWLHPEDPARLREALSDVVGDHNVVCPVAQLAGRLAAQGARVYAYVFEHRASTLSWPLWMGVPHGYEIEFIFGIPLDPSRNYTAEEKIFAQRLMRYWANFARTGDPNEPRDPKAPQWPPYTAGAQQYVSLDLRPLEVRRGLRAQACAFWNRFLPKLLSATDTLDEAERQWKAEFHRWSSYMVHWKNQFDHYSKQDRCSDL
T2 sequence (P81908 whole entry): as the sequence (P81908 whole entry) above

SMILES | Ratio IC50 [1] | IC50 [2] | IC50 [3] | viability at 10 µM [4] | viability at 10 µM [5] | Activity [6] | Ki [7] | viability at 24 h, 10 µM [8] | Activity [9] | Ki [10] | inhibition [11]
COc1ccc(C2=NN(C(C)=O)C(c3ccc(-n4cncn4)cc3)C2)cc1OC (stereo unspecified) | 34.8 | 955 µM | 27.5 µM |  |  |  |  |  |  |  | 
COc1ccc(C2=NN(C(C)=O)C(c3ccc(-n4cnc5ccccc54)cc3)C2)cc1OC (stereo unspecified) | 1.2 | 319 µM | 254 µM |  |  |  |  |  |  |  | 
COc1cc2c(cc1OC)C(=O)C(CC1CCN(Cc3ccccc3)CC1)C2 (stereo unspecified) [DONEPEZIL] |  |  |  | 69% | 62.5% |  |  |  |  |  | 
CO[C@H]1/C=C/O[C@@]2(C)Oc3c(C)c(O)c4c(O)c(c(/C=N/N5CCN(C)CC5)c(O)c4c3C2=O)NC(=O)/C(C)=C\C=C\[C@H](C)[C@H](O)[C@@H](C)[C@@H](O)[C@@H](C)[C@H](OC(C)=O)[C@@H]1C |  |  |  |  |  | 48.4% |  |  |  |  | 
COc1ccc(C2=NN(C(C)=O)C(c3ccc(-n4ccnc4)cc3)C2)cc1OC (stereo unspecified) | 6.3 | 206 µM | 32.7 µM |  |  |  |  |  |  |  | 
COc1ccc(C2=NN(C(C)=O)C(c3ccc(N4CCN(c5ccccc5)CC4)cc3)C2)cc1OC (stereo unspecified) | 0.2 | 295 µM | 1900 µM |  |  |  |  |  |  |  | 
COc1ccc(C2=NN(C(C)=O)C(c3ccc(N4CCN(Cc5ccccc5)CC4)cc3)C2)cc1 (stereo unspecified) | 0.7 | 100 µM | 137 µM |  |  |  |  |  |  |  | 
COc1ccc(C2=NN(C(C)=O)C(c3ccc(N4CCN(C)CC4)cc3)C2)cc1OC (stereo unspecified) | 1.1 | 6.5 µM | 6 µM | 93.6% | 95.6% | 72.6% | 0.63 µM | 93.3% |  |  | 
COc1ccc(C2=NN(C(C)=O)C(c3ccc(N4CCC(Cc5ccccc5)CC4)cc3)C2)cc1OC (stereo unspecified) | 9.8 | 20.1 µM | 2.1 µM | 84.4% | 83.5% | 86.4% |  | 101% | 82.2% |  | 
CCN1CCN(c2ccc(C3CC(c4ccc(OC)c(OC)c4)=NN3C(C)=O)cc2)CC1 (stereo unspecified) | 104 | 47.9 µM | 0.5 µM | 87.4% | 67.9% | 83.4% |  | 89.2% |  | 2.22 µM | Active
COc1ccc(C2=NN(C(C)=O)C(c3ccc(N4CCN(Cc5ccccc5)CC4)cc3)C2)cc1OC (stereo unspecified) | 128 | 62.8 µM | 0.5 µM | 87% | 69.3% | 89.8% |  | 93.3% |  |  | 
COc1ccc(C2=NN(C(C)=O)C(c3ccc(N4CCC(C)CC4)cc3)C2)cc1OC (stereo unspecified) | 19.9 | 77.4 µM | 3.9 µM | 81.1% | 78.4% | 63.4% |  | 95.4% | 80.6% |  | 
CCN1CCN(c2ccc(C3CC(c4ccc(OC)cc4)=NN3C(C)=O)cc2)CC1 (stereo unspecified) | 1 | 221 µM | 217 µM |  |  |  |  |  |  |  | 
